FXN GAA850 act – FXN promoter activators, primary screen, cell-based, luciferase luminescence, HEK293 lucGAA850; activation, % at 6 µM; HEK293 lucGAA850 FXN promoter luciferase reporter, 24 h; percent of 10 µM SAHA response; 360,000 tested, 0.56% active;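 active = activation above the average of all compounds screened plus 3 SD, cutoff fixed separately per campaign, cut at about 7.5% in these data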;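 also: 0% = DMSO wells and 100% = 10 µM SAHA wells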
UPR XBP1 act – activators of adaptive XBP1 UPR arm, primary screen, cell-based, CHO-XBP1 luciferase reporter, luminescence, uHTS | 330,000 tested, 0.33% active | activation, % at 20 µM | IRE1-XBP1 UPR activation; percent of tunicamycin response, DMSO as zero | AID 463104, 2010;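 active = versus positive control, 20 µM dose yields 30% or more activation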;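 also: 100% = tunicamycin at 10 µg/mL and 0% = DMSO only wells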
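Material: CHO-XBP1 cells stably carrying IRE1-XBP1-driven luciferase reporter / Amount: 1000 cells per well / Compound: 20 µM, 1% DMSO / Times: 6 h treatment, 37 °C / Detection: luciferase luminescence / Measure: % activation of reporter signal versus tunicamycin and DMSO controls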
CHOP inh – inhibitors of CHOP promoter induction, primary screen, cell-based, unfolded protein response, luciferase reporter. inhibition, % at 10 µM. CHO-K1 CHOP-promoter luciferase, tunicamycin-induced, 15-18 h. 220,000 tested, 3.8% active. AID 2732, 2010;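 active = compounds that reduced the stress-induced luciferase reporter signal by more than about 70% of percent inhibition, limit read from the data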;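 also: 0% = tunicamycin plus vehicle and 100% = wells without tunicamycin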
CHOP UPR activ – activators of apoptotic CHOP UPR arm, primary screen, cell-based, CHO-CHOP luciferase reporter, luminescence, uHTS | UPR activation; percent of tunicamycin response over DMSO baseline | activation, % at 10 µM | 330,000 tested, 0.34% active;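 active = at 10 µM dose, activation of 40% or more, normalized to positive control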;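 also: 100% = tunicamycin at 10 µg/mL and 0% = DMSO alone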
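assay system = CHO CHOP reporter cells | amount = 500 CHO-CHOP cells per well | buffer or medium = F12 with 10% FBS | incubation = 16-18 h cell attachment, then 6 h compound exposure, 37 °C | detection = luminescence read with Steady-Glo | read-out = percent activation relative to tunicamycin control | controls = tunicamycin high control, DMSO low control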
An asterisk follows results filed as active; . = no result given. This excerpt belongs to a sample that is enriched for hits.

SMILES	FXN GAA850 act	UPR XBP1 act	CHOP inh	CHOP UPR activ
CC(C)(Oc1ccc(Cl)cc1)C(=O)OCn1nnc2ccccc2c1=O	-0.6	-1.5	78.2*	0.0
CC(=O)N1N=C(c2ccc(C)cc2)OC1c1ccc(C)cc1 (centres undefined)	1.0	-1.4	75.0*	8.1
CC(C)c1ccc(/C=c2\sc3nc(-c4ccncc4)nn3c2=O)cc1	1.6	2.3	70.9*	2.3
N#Cc1c(NCCCO)nc(NCc2ccccc2)c2c1CCN(Cc1ccccc1)C2	-0.5	-4.8	87.8*	2.6
Cc1oc2cc(O)ccc2c(=O)c1-c1cnn(-c2ccccc2)c1	0.9	3.8	12.5	4.2
Cc1nc(N)nc(N)c1Oc1ccc(Cl)cc1	2.5	.	.	.
O=C(Nc1cccc(C(F)(F)F)c1)Nc1ccc(N2CCCC2)c(S(=O)(=O)Nc2ccccc2Cl)c1	-7.4	5.8	75.6*	15.0
COC(=O)c1c(NC(=O)CC2Sc3ccc(C(F)(F)F)cc3NC2=O)sc(C)c1C (centres undefined)	-0.4	1.1	22.8	0.5
COc1ccc(COC(=O)CCCN=C2NS(=O)(=O)c3ccccc32)cc1F	-0.7	.	.	.
CC1CCCC(C)N1S(=O)(=O)c1ccc(Cl)cc1 (centres undefined)	0.4	-3.8	.	-0.6
CC1(C(=O)NS(=O)(=O)c2ccc(Br)cc2)CCN1C(=O)c1cccc(F)c1 (centres undefined)	-0.9	.	.	.
CN(CC1CCCN(CCc2ccccc2F)C1)C(=O)c1cc2ccccc2o1 (centres undefined)	4.0	.	.	.
Cc1cc([N+](=O)[O-])ccc1-c1ccc(C2Nc3ccccc3C(=O)N2O)o1 (centres undefined)	-6.4	-0.4	75.7*	0.8
COc1cccc(C#Cc2ccc3c(c2)O[C@H](CN(C)C)[C@@H](C)CN([C@@H](C)CO)S3(=O)=O)c1	-1.0	.	.	.
CNC(=O)c1c(O)c2cccc3c2n(c1=O)CC3	-0.8	-3.4	.	-1.7
CCOc1ccc(Nc2nc(NCC(=O)O)nc(N)c2[N+](=O)[O-])cc1	-0.1	-0.1	.	1.5
OC[C@@H]1CN(Cc2ccccc2)C[C@H](n2cnc3c(N4CCOCC4)ncnc32)O1	-0.7	.	.	.
CCOC(=O)C1(C)CCN1C(=O)c1ccc(Cl)nc1 (centres undefined)	-2.4	.	.	.
Cc1c(CCOC(=O)c2ccccc2)sc[n+]1CC(=O)c1ccc(Br)cc1	0.0	-4.7	.	1.1
CC(C)N(C)c1ncnc2c1ncn2[C@H]1CN(Cc2ccc(-c3ccccc3)cc2)C[C@@H](CO)O1	-1.5	.	.	.
COc1ccccc1OCC(=O)NC1CCCc2ccccc21 (centres undefined)	1.7	1.3	.	1.7
CCN(CCCNC(=O)CN1C(=O)COc2ccccc21)c1ccccc1	-1.6	-3.2	-2.3	-1.7
CC1(C(=O)NCCC#N)CCN1C(=O)Cc1ccc(-c2ccccc2)cc1 (centres undefined)	0.5	.	.	.
O=C(c1cnn2c(C(F)(F)F)cc(-c3cccs3)nc12)N1CCN(Cc2ccccc2)CC1	0.1	8.5	70.2*	0.0
COC(=O)c1cc2c(s1)-c1ccccc1CC2	2.5	3.4	91.3*	5.9
SMILES	FXN GAA850 act	UPR XBP1 act	CHOP inh	CHOP UPR activ
Cc1cc(NC(=O)CC2CCCC2)n(-c2nc3ccccc3[nH]2)n1	2.7	13.2	85.0*	0.4
CS(=O)(=O)Nc1cccc(NC(=O)C2Cc3c(-c4ccccc4)ccnc3O2)c1 (centres undefined)	-5.5	.	.	.
Cc1ccc(S(=O)(=O)n2nc(OC(=O)c3ccccc3C)cc2N)cc1	-2.3	-6.9	.	1.4
CC(C)(C)c1ccc(-c2nc(-c3ccncc3)no2)cc1	1.2	-2.8	81.9*	0.6
COc1cccc(C(C)(O)c2nc(-c3ccc(N(C)C)cc3)cs2)c1 (centres undefined)	-4.3	.	.	.
COc1ccc(C(=O)NCCNC(=O)c2ccc(OC)cc2)cc1	0.8	-3.2	.	-1.6
O=C(CCc1ccccc1)Nc1nnc(-c2ccc3c(c2)CCCC3)o1	-0.5	0.9	94.2*	3.8
Cc1cc(NC(c2ccc(Cl)cc2)c2ccc3cccnc3c2O)no1 (centres undefined)	-8.5	1.2	80.4*	7.9
CC(C)CNC(=O)C1(C)CCCN1C(=O)Cc1cccc2ccccc12 (centres undefined)	-0.9	.	.	.
COc1cccc(NC(=O)Nc2ccc(C(C)(C)C)cc2)c1	3.8	0.2	92.9*	5.8
